Compounds with a hit are over-represented: about 3% of the library has one in this group of screens.
MC4R antag cAMP = MC4R antagonists of cAMP signaling, primary screen, cell-based, TR-FRET, antagonist arm of biased-ligand search. Melanocortin receptor 4 (Homo sapiens), P32245. MC4R-expressing cells, MTII-stimulated cAMP, LANCE TR-FRET. inhibition, % at 6.5 µM. hit rate 0.48% among 360,000;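 active means inhibition above its plate's cutoff, the mean of tested wells on that plate plus 3 SD, cut at about 29% in these data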
Target sequence (P32245 whole entry, looked up): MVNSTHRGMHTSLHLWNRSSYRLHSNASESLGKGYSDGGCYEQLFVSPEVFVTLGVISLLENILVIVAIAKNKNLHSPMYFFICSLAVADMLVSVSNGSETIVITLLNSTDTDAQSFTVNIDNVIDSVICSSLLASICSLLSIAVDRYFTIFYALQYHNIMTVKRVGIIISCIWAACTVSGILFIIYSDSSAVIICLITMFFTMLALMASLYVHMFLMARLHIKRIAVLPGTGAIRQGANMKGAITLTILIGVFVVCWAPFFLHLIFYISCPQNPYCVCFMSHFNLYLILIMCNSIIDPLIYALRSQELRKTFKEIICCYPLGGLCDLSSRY
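System: U2OS-MC4R stable cell line; Technique: Eu-cAMP/anti-cAMP TR-FRET, emission 671 nm; Repeats: single well per compound; Also added: Melanotan II; Dosing: one concentration, 6.5 µM nominal; Schedule: 30-min compound, 1-h challenge, 1-h detection, room temperature.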
ABHD5-PLIN5 inh = ABHD5-PLIN5 interaction inhibitors, primary screen, cell lysate, split luciferase complementation, luminescence; Split G. princeps luciferase complementation, 4 h; Perilipin-5 (Homo sapiens) + 1-acylglycerol-3-phosphate O-acyltransferase ABHD5 (Homo …; hit rate 0.78% among 360,000; inhibition, % at 4 µM; AID 602281, 2012;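 active means inhibition above the mean inhibition across every tested compound plus 3 SD, cut at about 22% in these data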
MC4R barr agon = MC4R agonists recruiting beta-arrestin, primary screen, cell-based, luminescence, agonist arm of biased-ligand search; Melanocortin receptor 4 (Homo sapiens), P32245; U2OS MC4R beta-arrestin complementation; percent of melanotan II response, DMSO zero; activation, % at 8.9 µM; hit rate 0.98% among 360,000; AID 540308, 2011;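 active means activation above a per-plate cutoff, the mean activation of sample wells on that plate plus 3 SD, cut at about 8% in these data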
PfG6PD inh = PfG6PD enzyme inhibitors, primary screen, biochemical, fluorescence intensity, uHTS; AID 504690, 2011; hit rate 0.78% among 350,000; glucose-6-phosphate dehydrogenase-6-phosphogluconolactonase (Plasmodium falciparum 3D7); inhibition, % at 20 µM; PfGluPho enzyme, NADPH resazurin-diaphorase fluorescence;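 active means inhibition reaching at least a set limit at 20 µM in the primary screen, cut at about 59% in these data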
B2AR ag = beta2AR agonists driving receptor internalization, primary screen, cell-based, FAP fluorogen, flow cytometry. Am2.2-beta2AR cells. hit rate 0.43% among 340,000. response, % (concentration not given with the values). Beta-2 adrenergic receptor (Homo sapiens), P07550. AID 504454, 2011;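 active means response above a set limit, near 3 SD of response in nonfluorescent compounds, cut at about 42% in these data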
PfG6PD confirm = PfG6PD inhibitors, hit retest, confirmation, biochemical, fluorescence intensity, single concentration | shares compounds with PfG6PD inh | recombinant PfGluPho, NADPH-diaphorase-resazurin fluorescence | inhibition, % at 20 µM | hit rate 34% among 2,400 | AID 504753, 2011;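 active means inhibition of at least 50% at 20 µM in any single replicate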
Diaphorase 10uM = diaphorase inhibitors and chemical oxidizers, confirmation, counter-screen for P. falciparum G6PD inhibitor project, biochemical, fluorescence intensity, 10 µM NADPH | shares compounds with PfG6PD inh | hit rate 39% among 820 | AID 504862, 2011 | diaphorase-coupled resazurin reduction, NADPH 10 uM | inhibition, % at 20 µM;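 active means average inhibition reaching 50% or more with the compound at 20 µM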;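 further: resorufin red fluorescence formed as diaphorase reduces resazurin using NADPH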
Diaphorase 30uM = diaphorase inhibitors and chemical oxidizers, confirmation, counter-screen for P. falciparum G6PD inhibitor project, biochemical, fluorescence intensity, 30 µM NADPH; shares compounds with PfG6PD inh; Diaphorase/resazurin coupled assay, resorufin fluorescence; inhibition, % at 20 µM; hit rate 29% among 820; AID 504863, 2011;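 active means inhibition averaging 50% or more, tested at 20 µM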
A number is an active result; . = inactive; / = no result shown.

SMILES | MC4R antag cAMP | ABHD5-PLIN5 inh | MC4R barr agon | PfG6PD inh | B2AR ag | PfG6PD confirm | others
CCOc1ccccc1/C=N/NC(=O)c1c(C)nc2ccc(Br)cn12 | . | . | . | 123 | . | 98 | Diaphorase 10uM=93;Diaphorase 30uM=97
Cc1c(Cl)cccc1N=C1NC(=O)CS1 | . | . | . | 66 | / | .
COc1ccc(C(=O)Nc2ccc3ccccc3c2)c(OC)c1 | . | . | . | 74 | . | .
C/C(Cn1nnc([N+](=O)[O-])n1)=N\NC(=O)c1ccc(O)cc1 | . | . | . | 71 | . | 53 | Diaphorase 10uM=.;Diaphorase 30uM=.
Cc1nc2scc(-c3ccccc3)c2c(=O)n1N=C1C=CC(=O)C=C1 | / | / | / | 113 | / | 111 | Diaphorase 10uM=95;Diaphorase 30uM=89
Oc1ccccc1NCC(O)Cn1ccc2ccccc21 (centres undefined) | . | . | . | 66 | . | .
C=C1CCN([C@@H](Cc2ccccc2)C(=O)NCCCc2ccccc2)S(=O)(=O)c2ccccc21 | . | . | . | . | . | /
Cn1c(CCNC(=O)c2cccs2)nnc1SCC(=O)Nc1nc(-c2ccccc2)cs1 | . | . | . | . | . | /
CCOc1cc(C(=S)N2CCOCC2)cc(Br)c1OS(=O)(=O)c1ccccc1 | . | . | . | . | . | /
Cc1nn(-c2ccccc2)c(Cl)c1/C=N/NC(=O)c1ccccc1NS(=O)(=O)c1cccs1 | . | . | . | . | . | /
Cc1ccc(-n2nnnc2C(Cl)(Cl)c2nnnn2-c2ccc(C)cc2)cc1 | . | . | . | 72 | . | .
CCc1cc[n+](-c2nc3ccccc3nc2[N-]S(=O)(=O)c2ccc(Br)s2)cc1 | . | . | . | . | . | /
CC(C)Oc1ccccc1C1CC(=O)Nc2cc3c(cc21)OCO3 (centres undefined) | . | . | . | 80 | . | .
CCOC(=O)C1(C)Oc2ccccc2C(C(=O)OC)=C1C(=O)OC (centres undefined) | . | . | . | . | . | /
CCOc1ccc(NC(=O)c2cc(S(=O)(=O)N3CCOCC3)cn2C)cc1 | . | . | . | . | . | /
COc1ccc(N2CSC3=C(C#N)C(c4ccc(OC)c(OC)c4)CC(=O)N3C2)c(OC)c1 (centres undefined) | . | . | . | 80 | . | 65 | Diaphorase 10uM=.;Diaphorase 30uM=.
CC(C)NC(=S)NNc1nc2ccccc2s1 | . | . | . | 74 | . | .
COc1cc(OC)c(C2CC(=O)N3CN(c4ccc(C)cc4)CSC3=C2C#N)cc1OC (centres undefined) | . | . | . | 89 | . | .
COc1cccc(NC(=S)N2CCC(C(=O)c3ccc(F)cc3)CC2)c1 | . | . | . | . | . | /
CCc1ccc(Nc2nnc(SCC(=O)Nc3sccc3C(N)=O)s2)cc1 | . | . | . | 67 | . | .
O=C(CSc1ncnc2sccc12)NCc1ccc2c(c1)OCO2 | . | . | . | . | . | /
CCNc1cc(S(=O)(=O)C(F)(F)F)ccc1N | . | . | . | 72 | . | .
CCOc1ccc(N(CC(=O)N2CCc3ccccc32)S(=O)(=O)c2c(C)noc2C)cc1 | . | . | . | . | . | /
COc1ccc(C2C(C#N)=C(N)SC(N)=C2C#N)cc1OC | . | . | . | . | . | /
O=S(=O)(c1cccs1)N1CCCc2cccc(O)c21 | . | . | . | 93 | . | .
SMILES | MC4R antag cAMP | ABHD5-PLIN5 inh | MC4R barr agon | PfG6PD inh | B2AR ag | PfG6PD confirm | others
CCOC(=O)c1cc(C#N)c(N2CCN(c3ccc(OC)cc3)CC2)[nH]c1=O | . | . | . | . | . | /
O=C(Nc1ccc(N2CCOCC2)c(Cl)c1)c1ccc2c(c1)OCCO2 | . | . | . | 83 | . | .
CC(=O)N1C[C@H]2CON(C)[C@H]2C[C@H]1c1ccc(-c2cccnc2)cc1 | . | . | . | . | / | /
CC(=O)c1sc2nsc(SCCN3CCOCC3)c2c1N | . | . | . | 78 | . | .
CCCCCCCCN1C(=O)[C@H](CC(=O)NCc2ccc(OC)c(OC)c2)C[C@@]2(C(=O)OCC)CCCC=C12 | / | . | / | / | / | /
COc1cc(NCc2ccccc2)c2ncn(Cc3ccccc3)c2c1 | . | . | . | 66 | . | 50 | Diaphorase 10uM=.;Diaphorase 30uM=.
O=C(CCSc1ccc(F)cc1)NNC(=O)c1ccc([N+](=O)[O-])cc1 | . | . | . | . | . | /
C=CCNc1oc(-c2ccc(-c3ccccc3)cc2)nc1C#N | . | . | . | . | . | /
Cc1cc(C)c2c(N)c(C(=O)N3CCCCCC3)sc2n1 | . | . | . | 70 | . | .
C[C@H](CO)N1C[C@H](C)[C@@H](CN(C)Cc2ccccc2)Oc2c(NC(=O)Cc3ccccc3)cccc2C1=O | . | . | . | . | . | /
CCN(CC)S(=O)(=O)c1cccc(C(=O)N/N=C/c2ccc(N3CCOCC3)cc2)c1 | . | . | . | . | . | /
COc1ccc(C(=O)NC(=S)Nc2ccc(N3CCOCC3)cc2)cc1Cl | . | . | . | . | . | /
Oc1ccc(N2CCN(Cc3ccc(OCCCN4CCCCC4)cc3)CC2)cc1 | . | . | . | 75 | . | .
O=C(Nc1cccnc1)c1cccc(S(=O)(=O)Nc2ccccc2F)c1 | . | . | . | . | . | /
Cc1ccc(NC(=S)N(CCN(C)C)Cc2cccs2)c(C)c1 | . | . | . | 61 | . | .
O=C(O)/C(=C\c1ccc(-c2ccccc2[N+](=O)[O-])o1)c1ccccc1 | . | . | . | . | . | /
O=c1[nH]c(CN2CCN(Cc3ccccc3)CC2)nc2scc(-c3ccccc3)c12 | . | . | . | . | . | /
CN(Cc1ccccc1)c1ccc(S(=O)(=O)N2CCC(C(=O)O)CC2)cc1[N+](=O)[O-] | . | . | . | . | . | /
Cc1c2ccncc2cc2c1[nH]c1ccccc12 | . | . | . | 72 | . | .
CCn1c(SC(C)C(=O)NCC2CCCO2)nc2ccccc21 (centres undefined) | . | . | . | . | . | /

Bioassay records (PubChem BioAssay)
